Laboratory results from ChEMBL document CHEMBL1144084, “Semisynthesis and cytotoxicity of styryl-lactone derivatives” (J Nat Prod, 1999).
Converted amounts (≈) assume the structure as drawn. The source made the active and inactive calls. The calls are words filed in the database; no cut-off is given here.

What was measured:
L1210 [1] = test: Cytotoxicity against mouse L1210 cells after 48 hrs by MTT assay; format: functional, cell-based; conditions: L1210, 48 h
Summary of the method: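 Cells grown in RPMI 1640 with 10% fetal calf serum, 2 mM L-glutamine, penicillin/streptomycin and 10 mM Hepes (pH 7.4), exposed 48 h to graded drug concentrations. Read-out by microculture tetrazolium assay. IC50 is the concentration lowering optical density by 50% relative to untreated controls.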

L1210 [2] = test: Cell cycle arrest in mouse L1210 cells by accumulation at G2M phase after 21 hrs relative to control; format: functional
Summary of the method: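 L-1210 cells incubated 21 h at 37 °C with various drug concentrations, fixed in 70% EtOH (v/v), washed, then stained 30 min at 20 °C in PBS with 100 µg/mL RNAse and 25 µg/mL propidium iodide. Value is percentage of cells accumulated in G2 + M phase after 21 h versus untreated control.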

Structure (SMILES) | IC50 (L1210 [1]) | Activity (L1210 [2])
CO[C@H]1[C@@H](O)[C@H](O)[C@@H](c2ccccc2)OC(=O)C[C@H]1OC | 5.2 µg/mL (≈ 17.5 µM) | inactive
O=C1C=C[C@@H]2O[C@H](c3c([N+](=O)[O-])cccc3[N+](=O)[O-])[C@@H](O)[C@@H]2O1 | 5 µg/mL (≈ 15.5 µM) | inactive
O=C1C=C[C@@H]2O[C@H](c3ccc([N+](=O)[O-])cc3)[C@@H](O)[C@@H]2O1 | 3.2 µg/mL (≈ 11.5 µM) | 35%
O=C1C[C@@H](Cl)[C@@H]2O[C@H](c3ccccc3)[C@@H](O)[C@@H]2O1 | 3.7 µg/mL (≈ 13.8 µM) | 35%
O=C1C=C[C@@H]2O[C@H](c3ccccc3)[C@@H](O)[C@@H]2O1 [ALTHOLACTONE] | 2.9 µg/mL (≈ 12.5 µM) | 35%
